The record followed here is ChEMBL document CHEMBL5131562, “1,3-Dioxane-Linked Novel Bacterial Topoisomerase Inhibitors: Expanding Structural Diversity and the Antibacterial Spectrum” (ACS Med Chem Lett, 2022).

SMILES strings stand for the structures. In brackets after ≈: the same amount, converted by molar mass. Where only a bound is given, the exact number is not on record here.

The MIC is the smallest concentration in the dilution series that meets the test's criterion for growth inhibition. A low value points to greater potency. By IC50 is commonly meant the concentration at which inhibition is half-maximal. As a reminder, the half-life is the time in which the quantity being followed falls by half.

One series has as its system Staphylococcus aureus. Kind of series: Antibacterial activity against Staphylococcus aureus 3527 by CLSI method. It counts as functional.
Conditions: not given
`O=C1COc2ccc(CN[C@H]3CO[C@H](CC4Cn5c(=O)ccc6ncc(F)c4c65)OC3)nc2N1` (stereo not given in full): the MIC amounted to 2 µg/mL (≈ 4.28 µM).
The compound `O=c1ccc2ccc(F)c3c2n1CC3C[C@H]1OC[C@H](NCc2ccc3c(c2)OCCO3)CO1` (stereo not given in full) registered an MIC of 0.25 µg/mL (≈ 0.553 µM).

The subject of another series is Staphylococcus aureus. Kind of series: Antibacterial activity against Staphylococcus aureus harbouring GyrA D83N mutant by CLSI method. It counts as functional.
Conditions: not given
For `O=C1COc2ccc(CN[C@H]3CO[C@H](CC4Cn5c(=O)ccc6ncc(F)c4c65)OC3)nc2N1` (stereo not given in full), the MIC was determined as 8 µg/mL (≈ 17.1 µM).
`O=c1ccc2ccc(F)c3c2n1CC3C[C@H]1OC[C@H](NCc2ccc3c(c2)OCCO3)CO1` (stereo not given in full): the MIC is 4 µg/mL (≈ 8.84 µM).

The test system of a further series is Staphylococcus aureus. Kind of series: Antibacterial activity against methicillin-resistant Staphylococcus aureus USA300 by CLSI method. It counts as functional.
Conditions: not given
Turning to `O=C1COc2ccc(CN[C@H]3CO[C@H](CC4Cn5c(=O)ccc6ncc(F)c4c65)OC3)nc2N1` (stereo not given in full), the MIC is 1 µg/mL (≈ 2.14 µM).
`O=c1ccc2ccc(F)c3c2n1CC3C[C@H]1OC[C@H](NCc2ccc3c(c2)OCCO3)CO1` (stereo not given in full) had an MIC of 0.25 µg/mL (≈ 0.553 µM).

The target in the next series is DNA gyrase (Staphylococcus aureus, UniProt P0A0K8+P20831). Kind of series: Inhibition of Staphylococcus aureus DNA gyrase supercoiling activity incubated for 25 min by ethidium bromide/bromophenol blue staining based agarose gel electrophoresis analysis. The format is protein-complex assay.
Conditions: not given
As for `O=C1COc2ccc(CN[C@H]3CO[C@H](CC4Cn5c(=O)ccc6ncc(F)c4c65)OC3)nc2N1` (stereo not given in full), the IC50 was 4.2 µM.
For `O=c1ccc2ccc(F)c3c2n1CC3C[C@H]1OC[C@H](NCc2ccc3c(c2)OCCO3)CO1` (stereo not given in full), half-maximal inhibition (IC50) required 0.23 µM.

System in a further series: not listed separately
Kind of series: Cytotoxicity activity against human K562 cells assessed as inhibition of cellular growth.
Conditions: not given
It counts as toxicity, cell-based. The essentials:
(§1)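 Human K562 leukemia cells were tested alongside K/VP.5, an etoposide-resistant clonal subline derived from them that has reduced levels of human topoisomerase IIα. Cell growth inhibition was expressed as an IC50.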
As to `O=C1COc2ccc(CN[C@H]3CO[C@H](CC4Cn5c(=O)ccc6ncc(F)c4c65)OC3)nc2N1` (stereo not given in full), the IC50 is > 200 µM.
Still for that read-out and setting: then `O=c1ccc2ccc(F)c3c2n1CC3C[C@H]1OC[C@H](NCc2ccc3c(c2)OCCO3)CO1` (stereo not given in full), with 29.1 µM.

In the next series the test system is Neisseria gonorrhoeae. Kind of series: Antimicrobial activity against Neisseria gonorrhoeae K strain harbouring type 2 topoisomerase GyrA S91F, D95N and ParC S87R, S88P mutant incubated for 20 to 24 hrs by CLSI protocol based broth microdilution method. The format is functional. The settings on record: time 20-24 hrs.
In turn, `O=C1COc2ccc(CN[C@H]3CO[C@H](CC4Cn5c(=O)ccc6ncc(F)c4c65)OC3)nc2N1` (stereo not given in full) registered an MIC of 1 µg/mL (≈ 2.14 µM).
In the case of `O=c1ccc2ccc(F)c3c2n1CC3C[C@H]1OC[C@H](NCc2ccc3c(c2)OCCO3)CO1` (stereo not given in full), the MIC was 0.12 µg/mL (≈ 0.265 µM).

For another series, the system named is Staphylococcus aureus. Kind of series: Selectivity ratio of IC50 for inhibition of Staphylococcus aureus DNA topoisomerase 4 decatenation activity to IC50 for inhibition of Staphylococcus aureus DNA gyrase supercoiling activity.
Conditions: not given
Take `O=C1COc2ccc(CN[C@H]3CO[C@H](CC4Cn5c(=O)ccc6ncc(F)c4c65)OC3)nc2N1` (stereo not given in full): the Ratio IC50 was 0.33.
For `O=c1ccc2ccc(F)c3c2n1CC3C[C@H]1OC[C@H](NCc2ccc3c(c2)OCCO3)CO1` (stereo not given in full), the Ratio IC50 came out at 2.6.

System in a further series: not listed separately
Kind of series: Metabolic stability in mouse liver microsomes assessed as half life. The format is ADME, Microsome.
Conditions: not given
Background: Liver microsomes are vesicles of endoplasmic reticulum, rich in cytochrome P450 enzymes.
With `O=C1COc2ccc(CN[C@H]3CO[C@H](CC4Cn5c(=O)ccc6ncc(F)c4c65)OC3)nc2N1` (stereo not given in full), the half-life was determined as 66.3 min.
As to `O=c1ccc2ccc(F)c3c2n1CC3C[C@H]1OC[C@H](NCc2ccc3c(c2)OCCO3)CO1` (stereo not given in full), the half-life stood at 3.26 min.

In the next series the target is Voltage-gated inwardly rectifying potassium channel KCNH2 (Homo sapiens, UniProt Q12809). Kind of series: Inhibition of hERG cardiac ion channel. It counts as toxicity.
Conditions: not given
Put shortly: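 hERG channel inhibition was run by a contract lab. […] Determinations were made in duplicate or triplicate (n = 2 or 3).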
For orientation: hERG is a cardiac potassium channel; its block is linked to QT prolongation.
`O=C1COc2ccc(CN[C@H]3CO[C@H](CC4Cn5c(=O)ccc6ncc(F)c4c65)OC3)nc2N1` (stereo not given in full) returned an IC50 of 97 µM.
For the compound `O=c1ccc2ccc(F)c3c2n1CC3C[C@H]1OC[C@H](NCc2ccc3c(c2)OCCO3)CO1` (stereo not given in full), inhibition was half-maximal at 35 µM (IC50).

A further series relates to Neisseria gonorrhoeae. Kind of series: Antimicrobial activity against wild type Neisseria gonorrhoeae V strain harbouring type 2 topoisomerase GyrA S91F, D95G and ParC S87R mutant incubated for 20 to 24 hrs by CLSI protocol based broth microdilution method. The settings on record: time 20-24 hrs. It counts as functional. On the technique in general: Dilution methods test growth across graded concentrations, often in twofold steps.
In turn, `O=C1COc2ccc(CN[C@H]3CO[C@H](CC4Cn5c(=O)ccc6ncc(F)c4c65)OC3)nc2N1` (stereo not given in full) registered an MIC of 0.5 µg/mL (≈ 1.07 µM).
Consider `O=c1ccc2ccc(F)c3c2n1CC3C[C@H]1OC[C@H](NCc2ccc3c(c2)OCCO3)CO1` (stereo not given in full), for which the minimum inhibitory concentration (MIC) is ≤ 0.03 µg/mL.

The next series concerns Neisseria gonorrhoeae. Kind of series: Antimicrobial activity against wild type Neisseria gonorrhoeae O strain incubated for 20 to 24 hrs by CLSI protocol based broth microdilution method. It counts as functional. The settings on record: time 20-24 hrs.
`O=C1COc2ccc(CN[C@H]3CO[C@H](CC4Cn5c(=O)ccc6ncc(F)c4c65)OC3)nc2N1` (stereo not given in full): it took 1 µg/mL (≈ 2.14 µM) to inhibit growth (MIC).
In the case of `O=c1ccc2ccc(F)c3c2n1CC3C[C@H]1OC[C@H](NCc2ccc3c(c2)OCCO3)CO1` (stereo not given in full), the MIC was found to be 0.25 µg/mL (≈ 0.553 µM).

Another series concerns Staphylococcus aureus. Kind of series: Antibacterial activity against cystic fibrosis isolate Staphylococcus aureus by CLSI method. The format is functional.
Conditions: not given
The compound `O=C1COc2ccc(CN[C@H]3CO[C@H](CC4Cn5c(=O)ccc6ncc(F)c4c65)OC3)nc2N1` (stereo not given in full) gave an MIC of 2 µg/mL (≈ 4.28 µM).
`O=c1ccc2ccc(F)c3c2n1CC3C[C@H]1OC[C@H](NCc2ccc3c(c2)OCCO3)CO1` (stereo not given in full) yielded an MIC of 0.25 µg/mL (≈ 0.553 µM). Against the preceding compound, the MIC is about 8-fold lower.

System in the next series: not listed separately
Kind of series: Cytotoxicity activity against human K/VP.5 cells assessed as inhibition of cellular growth. The format is toxicity, cell-based.
Conditions: not given
The essentials: as §1
Consider `O=C1COc2ccc(CN[C@H]3CO[C@H](CC4Cn5c(=O)ccc6ncc(F)c4c65)OC3)nc2N1` (stereo not given in full), for which the IC50 was > 200 µM.
For the compound `O=c1ccc2ccc(F)c3c2n1CC3C[C@H]1OC[C@H](NCc2ccc3c(c2)OCCO3)CO1` (stereo not given in full), the IC50 came out at 33.9 µM.

The next series has as its system Neisseria gonorrhoeae. Kind of series: Antimicrobial activity against wild type Neisseria gonorrhoeae ATCC 49226 incubated for 20 to 24 hrs by CLSI protocol based broth microdilution method. The format is functional. The settings on record: time 20-24 hrs.
With `O=C1COc2ccc(CN[C@H]3CO[C@H](CC4Cn5c(=O)ccc6ncc(F)c4c65)OC3)nc2N1` (stereo not given in full), the MIC amounted to 1 µg/mL (≈ 2.14 µM).
With `O=c1ccc2ccc(F)c3c2n1CC3C[C@H]1OC[C@H](NCc2ccc3c(c2)OCCO3)CO1` (stereo not given in full), the minimum inhibitory concentration (MIC) worked out at 0.12 µg/mL (≈ 0.265 µM). Against the preceding compound, the MIC is about 8.3-fold lower.

In a further series the test system is Staphylococcus aureus. Kind of series: Antibacterial activity against Staphylococcus aureus ATCC 29213 by CLSI method. It counts as functional.
Conditions: not given
`O=C1COc2ccc(CN[C@H]3CO[C@H](CC4Cn5c(=O)ccc6ncc(F)c4c65)OC3)nc2N1` (stereo not given in full) showed an MIC of 2 µg/mL (≈ 4.28 µM).
Same read-out and setting: with `O=c1ccc2ccc(F)c3c2n1CC3C[C@H]1OC[C@H](NCc2ccc3c(c2)OCCO3)CO1` (stereo not given in full) the figure was 0.125 µg/mL (≈ 0.276 µM).

For a further series, the target named is Topoisomerase IV (Staphylococcus aureus, UniProt P0C1S7+P0C1U9). Kind of series: Inhibition of Staphylococcus aureus DNA topoisomerase 4 decatenation activity using kDNA as substrate incubated for 10 to 20 min by ethidium bromide/bromophenol blue staining based agarose gel electrophoresis analysis. The format is protein-complex assay.
Conditions: not given
`O=C1COc2ccc(CN[C@H]3CO[C@H](CC4Cn5c(=O)ccc6ncc(F)c4c65)OC3)nc2N1` (stereo not given in full): the IC50 turned out to be 1.4 µM.
On the same count and under the same terms, then `O=c1ccc2ccc(F)c3c2n1CC3C[C@H]1OC[C@H](NCc2ccc3c(c2)OCCO3)CO1` (stereo not given in full), with 0.6 µM.

The next series has as its system Neisseria gonorrhoeae. Kind of series: Antimicrobial activity against wild type Neisseria gonorrhoeae Y strain harbouring type 2 topoisomerase GyrA S91F, D95G and ParC S87R mutant incubated for 20 to 24 hrs by CLSI protocol based broth microdilution method. The following applies: time 20-24 hrs. The format is functional.
With `O=C1COc2ccc(CN[C@H]3CO[C@H](CC4Cn5c(=O)ccc6ncc(F)c4c65)OC3)nc2N1` (stereo not given in full), the MIC worked out at 1 µg/mL (≈ 2.14 µM).
Turning to `O=c1ccc2ccc(F)c3c2n1CC3C[C@H]1OC[C@H](NCc2ccc3c(c2)OCCO3)CO1` (stereo not given in full), the MIC was ≤ 0.03 µg/mL.

A further series deals with Neisseria gonorrhoeae. Kind of series: Antimicrobial activity against wild type Neisseria gonorrhoeae F strain incubated for 20 to 24 hrs by CLSI protocol based broth microdilution method. It counts as functional. The following applies: time 20-24 hrs.
As for `O=C1COc2ccc(CN[C@H]3CO[C@H](CC4Cn5c(=O)ccc6ncc(F)c4c65)OC3)nc2N1` (stereo not given in full), the MIC worked out at 0.12 µg/mL (≈ 0.257 µM).
For `O=c1ccc2ccc(F)c3c2n1CC3C[C@H]1OC[C@H](NCc2ccc3c(c2)OCCO3)CO1` (stereo not given in full), the MIC is ≤ 0.03 µg/mL.

The next series relates to Neisseria gonorrhoeae. Kind of series: Antimicrobial activity against Neisseria gonorrhoeae G strain harbouring type 2 topoisomerase GyrA S91F and ParE G410V mutant incubated for 20 to 24 hrs by CLSI protocol based broth microdilution method. It counts as functional. The settings on record: time 20-24 hrs.
Compound `O=C1COc2ccc(CN[C@H]3CO[C@H](CC4Cn5c(=O)ccc6ncc(F)c4c65)OC3)nc2N1` (stereo not given in full) came in with an MIC of 2 µg/mL (≈ 4.28 µM).
Regarding `O=c1ccc2ccc(F)c3c2n1CC3C[C@H]1OC[C@H](NCc2ccc3c(c2)OCCO3)CO1` (stereo not given in full), the MIC came to 0.5 µg/mL (≈ 1.11 µM).

Another series concerns Neisseria gonorrhoeae. Kind of series: Antimicrobial activity against wild type Neisseria gonorrhoeae P strain incubated for 20 to 24 hrs by CLSI protocol based broth microdilution method. The following applies: time 20-24 hrs. The format is functional.
In turn, `O=C1COc2ccc(CN[C@H]3CO[C@H](CC4Cn5c(=O)ccc6ncc(F)c4c65)OC3)nc2N1` (stereo not given in full) yielded an MIC of 2 µg/mL (≈ 4.28 µM).
As for `O=c1ccc2ccc(F)c3c2n1CC3C[C@H]1OC[C@H](NCc2ccc3c(c2)OCCO3)CO1` (stereo not given in full), inhibition of growth (MIC) required 0.25 µg/mL (≈ 0.553 µM).
